Screening data from PubChem.
In the library only some 2.8% were active in any assay of this set; here they are far more common.
SIRT5 block = SIRT5 desuccinylase inhibitors, primary screen, biochemical, fluorescence imaging, single point, set 5 | Purified SirT5, succinyl-peptide AMC, trypsin-coupled fluorescence | NAD-dependent protein deacylase sirtuin-5, mitochondrial (Homo sapiens), Q9NXA8 | 330,000 tested, 1.1% active | inhibition, % at 15 µM | AID 652115, 2013; in the data active = inhibition above about 15%
E-sel inducer = E-selectin induction in HUVECs, primary screen, imaging, HUVEC, immunofluorescence imaging, single point | 260,000 tested, 0.37% active | normalized: neutral wells 0, TNF-alpha wells 100 | P16581 | activation, % at 7.58 µM;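 active = mean E-selectin-positive cell signal at least 10% of the positive control, reached in at least 60% of replicates, without over 20% cell loss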
Target sequence (P16581 whole entry, looked up): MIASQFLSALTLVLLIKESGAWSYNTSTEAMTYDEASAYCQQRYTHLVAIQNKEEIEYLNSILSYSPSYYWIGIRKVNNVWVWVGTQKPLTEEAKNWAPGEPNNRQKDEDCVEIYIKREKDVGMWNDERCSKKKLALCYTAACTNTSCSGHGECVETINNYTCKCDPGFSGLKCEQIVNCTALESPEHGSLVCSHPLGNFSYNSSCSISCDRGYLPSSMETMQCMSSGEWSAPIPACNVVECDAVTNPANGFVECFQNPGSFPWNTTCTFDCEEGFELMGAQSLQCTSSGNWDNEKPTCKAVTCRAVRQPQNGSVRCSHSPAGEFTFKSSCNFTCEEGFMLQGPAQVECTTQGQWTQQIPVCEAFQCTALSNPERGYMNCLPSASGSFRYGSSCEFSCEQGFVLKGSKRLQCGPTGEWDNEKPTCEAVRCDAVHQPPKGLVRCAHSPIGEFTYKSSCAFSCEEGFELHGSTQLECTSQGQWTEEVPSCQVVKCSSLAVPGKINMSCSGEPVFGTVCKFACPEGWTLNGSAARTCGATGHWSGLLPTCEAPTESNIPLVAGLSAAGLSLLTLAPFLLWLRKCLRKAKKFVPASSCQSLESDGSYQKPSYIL
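assay system = HUVEC, human umbilical vein endothelial cells | input = 3,000 HUVEC seeded per well | medium = EGM-2 growth medium on 0.1% gelatin-coated wells | dosing = one compound dose added by pin transfer | signal = immunofluorescence imaging | read-out basis = % PE-positive cells | control set = TNF-alpha, DMSO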
DENV2 CPE rescue = inhibitors of DENV2 cytopathic effect, primary screen, cell-based, plate reader, single concentration; CPE inhibition, % at 9.99 µM; AID 651640, 2012; 350,000 tested, 1.7% active; DENV2-infected cells, cytopathic effect rescue; in the data active = CPE inhibition above about 20%, passing the limit was not always enough; tested in BHK-21 cells
A number is an active result; i = inactive; ? = inconclusive; nt = no result shown; ! = a repeat was not active.

SMILES | SIRT5 block | E-sel inducer | DENV2 CPE rescue
CCN1[C@H](C(=O)NCc2ccccc2)[C@@H](CO)[C@@H]2Cn3c(ccc(-c4ccncc4)c3=O)[C@@H]21 | 19 | i | i
CCn1cc(C(=O)N(C)c2ccccc2F)c2cc(OC)c(OC)cc2c1=O | i | i | i
C[C@H](CO)N1C[C@H](C)[C@H](CN(C)Cc2cncnc2)Oc2cc(C#CC3CCCC3)ccc2S1(=O)=O | 17 | i | i
CCCCNS(=O)(=O)c1ccc(OCC(=O)OC)cc1 | i | nt | i
CC(C)c1cn(CC[C@H]2CC[C@@H](NS(=O)(=O)c3ccc(Cl)cc3)[C@@H](CO)O2)nn1 | i | i | i
C[C@@H]1CN([C@H](C)CO)C(=O)Cc2cc(NS(=O)(=O)c3cccs3)ccc2O[C@H]1CN(C)CC1CCCCC1 | i | i | i
O=C(NC1CCCC1)N1CC(=O)N2[C@@H](CO)[C@H](c3ccc(-c4cccc(F)c4)cc3)[C@@H]2C1 | i | nt | i
CCS(=O)(=O)Nc1ccc2c(c1)C(=O)N(C)[C@H]1CC[C@@H](CC(=O)NCCOC)O[C@H]1CO2 | i | i | i
CN1C(=O)c2cc(NC(=O)NC3CCCC3)ccc2OC[C@@H]2O[C@H](CC(=O)NCC3CC3)CC[C@@H]21 | i | i | i
C=CCOC(=O)C1=C[C@@H](c2ccc(Br)cc2)C[C@@H](OCc2ccc(CO)cc2)O1 | 26.5! | i | i
CO[C@@H]1CN(C)C(=O)c2ccc(NC(=O)NC(C)C)cc2OC[C@H](C)N(C(=O)CC2CC2)C[C@H]1C | i | i | 32
CO[C@H]1CN(C)C(=O)c2cc(NC(=O)NC3CCCC3)ccc2OC[C@H](C)NC[C@@H]1C | nt | i | nt
O=C(C[C@@H]1CC[C@@H]2[C@H](COC[C@H](O)CN2C(=O)c2ccc(F)cc2)O1)NCc1cccc(F)c1 | i | i | i
Fc1ccc(Cn2cccc2C2=NC(c3ccccc3)CO2)cc1 (stereo not drawn) | i | nt | i
CCC[C@@H](CN1CCC[C@H]1CN1C(N)=NC[C@H]1CC(C)C)N1C[C@@H](Cc2ccccc2)N(CCc2ccc(Cl)c(Cl)c2)C1=N | i | i | 55.2
CC1CCCN(CCOc2cccc(Oc3ccccc3)c2)C1 (stereo not drawn) | i | i | 53.4
COCC#Cc1ccc2c(c1)O[C@H](CN(C)C(=O)c1ccccc1)[C@@H](C)CN([C@@H](C)CO)S2(=O)=O | i | i | i
COc1ccc(CN(C)C[C@H]2OCCCC[C@H](C)Oc3ccc(NC(=O)Nc4ccccc4)cc3C(=O)N([C@H](C)CO)C[C@H]2C)cc1 | nt | i | i
O=C(Nc1ccccc1F)N[C@H]1CC[C@H](CCNC(=O)C2CCOCC2)O[C@H]1CO | i | i | i
COc1cccc(/C=N/Nc2ncnc3c2ncn3Cc2ccccc2)c1O | i | i | i
Cc1ccc(S(=O)(=O)Nc2ccc3c(c2)CC(=O)N([C@@H](C)CO)C[C@H](C)[C@H](CN(C)S(=O)(=O)c2c(C)noc2C)O3)cc1 | i | i | i
COc1ccc(-c2cn(CC[C@@H]3CC[C@H](NC(=O)NC(C)C)[C@@H](CO)O3)nn2)cc1 | i | i | i
Cc1noc(C)c1NC(=O)Nc1ccc2c(c1)C(=O)N([C@H](C)CO)C[C@H](C)[C@H](CN(C)CC1CCCCC1)OCCCC[C@H](C)O2 | i | i | ?
COc1cccc(S(=O)(=O)N[C@H]2CC[C@H](CCNC(=O)Cc3ccncc3)O[C@@H]2CO)c1 | 15.8 | i | i
O=C(NC(=S)N1CCN(c2ccc([N+](=O)[O-])cc2)CC1)c1ccccc1 | i | 33.1 | i
O=C(C1CCCC1)N1C[C@@H]2N[C@H](C1)C2c1ccc(-c2cccc(F)c2)cc1 (stereo partly drawn) | i | i | 47!
O=C(C[C@@H]1C=C[C@@H](NC(=O)c2ccc3c(c2)OCO3)[C@H](CO)O1)NCc1ccc(Oc2ccccc2)cc1 | i | i | i
COc1ccccc1S(=O)(=O)N[C@@H]1CC[C@H](CCNC(=O)C2CCCCC2)O[C@H]1CO | i | i | i
COc1ccc2c3c(n(C)c2c1)[C@@H](CO)N(C)CC31CCN(C(=O)Nc2c(C)noc2C)CC1 | i | i | i
COc1ccc(S(=O)(=O)N2CCCC2C(=O)NCC(=O)Nc2cccc(Cl)c2C)cc1 (stereo not drawn) | i | nt | 70.4
